According to ChEMBL document CHEMBL1138278, “Aromatic amide derivatives of 5,6-dimethoxy-2,3-dihydro-1H-inden(-1-yl)acetic acid as anti-inflammatory agents free of ulcerogenic liability” (Bioorg Med Chem Lett, 2007):

Experiments:
[1] = tested on: Rattus norvegicus; assay: Antiinflammatory activity in Wistar rat assessed as inhibition of carrageenan-induced paw edema at 100 mg/kg, after 1 hr; format: functional
How it was run: (§1)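 Male Wistar rats (170 ± 20 g) dosed orally: test agents at 100 mg/kg, reference at 10 mg/kg. One hour later, 0.1 ml of 1% carrageenan injected subplantar into the right hind paw.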

[2] = tested on: Rattus norvegicus; assay: Antiinflammatory activity in Wistar rat assessed as inhibition of carrageenan-induced paw edema at 100 mg/kg, after 2 hrs; format: functional; how it was run: as §1
[3] = tested on: Rattus norvegicus; assay: Antiinflammatory activity in Wistar rat assessed as inhibition of carrageenan-induced paw edema at 100 mg/kg, after 3 hrs; format: functional; how it was run: as §1
[4] = tested on: Rattus norvegicus; assay: Antiinflammatory activity in Wistar rat assessed as inhibition of carrageenan-induced paw edema at 100 mg/kg, after 4 hrs; format: functional; how it was run: as §1
[5] = tested on: Rattus norvegicus; assay: Antiinflammatory activity in Wistar rat assessed as inhibition of carrageenan-induced paw edema at 100 mg/kg, after 6 hrs; format: functional; how it was run: as §1
[6] = tested on: Rattus norvegicus; assay: Antiinflammatory activity in Wistar rat assessed as inhibition of carrageenan-induced paw edema at 100 mg/kg, after 24 hrs; format: functional; how it was run: as §1
[7] = tested on: Mus musculus; assay: Analgesic activity in Swiss Albino mouse assessed as number of acetic acid-induced writhing at 100 mg/kg, po after 1 hr relative to control; format: functional
How it was run: (§2)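 Mice dosed orally; one hour later injected i.p. with 1% v/v acetic acid at 0.1 ml/10 g. Writhings counted over 15 min, starting five minutes after injection. Means ± SEM, n = 6; p < 0.05 versus control group.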

[8] = tested on: Mus musculus; assay: Analgesic activity in Swiss Albino mouse assessed as inhibition of acetic acid-induced writhing responses at 100 mg/kg, po after 1 hr; format: functional; how it was run: as §2
[9] = tested on: Rattus norvegicus; assay: Antipyretic activity against LPS-induced pyresis in Wistar rat assessed as change in rectal temperature at 100 mg/kg, po after 1 hr; format: functional
How it was run: (§3)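 Male Wistar rats (170 ± 20 g) dosed orally: test agents at 100 mg/kg, indomethacin and aspirin at 10 mg/kg and 100 mg/kg. Half an hour later, LPS in apyrogenic saline given at 100 µg/kg i.p. Rectal temperature taken by telethermometer probe immediately before LPS and hourly from 1 to 7 h after. Change in temperature reported; means ± SEM, n = 6.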

[10] = tested on: Rattus norvegicus; assay: Antipyretic activity against LPS-induced pyresis in Wistar rat assessed as change in rectal temperature at 100 mg/kg, po after 2 hrs; format: functional; how it was run: as §3
[11] = tested on: Rattus norvegicus; assay: Antipyretic activity against LPS-induced pyresis in Wistar rat assessed as change in rectal temperature at 100 mg/kg, po after 3 hrs; format: functional; how it was run: as §3
[12] = tested on: Rattus norvegicus; assay: Antipyretic activity against LPS-induced pyresis in Wistar rat assessed as change in rectal temperature at 100 mg/kg, po after 4 hrs; format: functional; how it was run: as §3
[13] = tested on: Rattus norvegicus; assay: Antipyretic activity against LPS-induced pyresis in Wistar rat assessed as change in rectal temperature at 100 mg/kg, po after 5 hrs; format: functional; how it was run: as §3
[14] = tested on: Rattus norvegicus; assay: Antipyretic activity against LPS-induced pyresis in Wistar rat assessed as change in rectal temperature at 100 mg/kg, po after 6 hrs; format: functional; how it was run: as §3
[15] = tested on: Rattus norvegicus; assay: Antipyretic activity against LPS-induced pyresis in Wistar rat assessed as change in rectal temperature at 100 mg/kg, po after 7 hrs; format: functional; how it was run: as §3
[16] = tested on: Rattus norvegicus; assay: Antiarthritic activity against adjuvant-induced arthritis in Wistar rat assessed as inhibition of paw edema at 100 mg/kg, po on day 3; format: functional; details: 72 h
How it was run: (§4)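 Male Wistar rats (160 ± 10 g) dosed orally once daily for 14 days, from the day before injecting 0.1 ml Freund's complete adjuvant into the subplantar surface of the right hind paw. Paw swelling, including the uninjected left paw, and body weight recorded. Means ± SEM, n = 6; p < 0.05 versus control.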

[17] = tested on: Rattus norvegicus; assay: Antiarthritic activity against adjuvant-induced arthritis in Wistar rat assessed as inhibition of paw edema at 100 mg/kg, po on day 8; format: functional; details: 192 h; how it was run: as §4
[18] = tested on: Rattus norvegicus; assay: Antiarthritic activity against adjuvant-induced arthritis in Wistar rat assessed as inhibition of paw edema at 100 mg/kg, po on day 13; format: functional; details: 312 h; how it was run: as §4
[19] = tested on: Rattus norvegicus; assay: Antiarthritic activity against adjuvant-induced arthritis in Wistar rat assessed as weight change at 100 mg/kg, po; format: functional; how it was run: as §4
[20] = tested on: Rattus norvegicus; assay: Toxicity in 24 hrs fasted Wistar rat assessed as ulcer index at 100 mg/kg, po after 14 days; format: organism-based; parameters: dose 100 mg/kg, route oral; details: in vivo, 336 h
How it was run: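 Male Wistar rats (175 ± 25 g) fasted 24 h and dosed orally. Acute arm: test agents at 100 mg/kg, indomethacin at 30 mg/kg; rats killed after 6 h, stomachs opened along the greater curvature and scored for ulcers. Chronic arm: 14-day dosing, stomachs examined post mortem at the end of the arthritis study. Ulcer index means ± SEM, n = 4.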

[21] = tested on: Mus musculus; assay: Analgesic activity in Swiss Albino mouse assessed as inhibition of acetic acid-induced writhing responses at 10 mg/kg, po after 1 hr; format: functional; how it was run: as §2
[22] = tested on: Rattus norvegicus; assay: Antipyretic activity against LPS-induced pyresis in Wistar rat assessed as change in rectal temperature at 10 mg/kg, po after 1 hr; format: functional; how it was run: as §3
[23] = tested on: Rattus norvegicus; assay: Antipyretic activity against LPS-induced pyresis in Wistar rat assessed as change in rectal temperature at 10 mg/kg, po after 3 hrs; format: functional; how it was run: as §3
[24] = tested on: Rattus norvegicus; assay: Antipyretic activity against LPS-induced pyresis in Wistar rat assessed as change in rectal temperature at 10 mg/kg, po after 4 hrs; format: functional; how it was run: as §3
[25] = tested on: Rattus norvegicus; assay: Antipyretic activity against LPS-induced pyresis in Wistar rat assessed as change in rectal temperature at 10 mg/kg, po after 5 hrs; format: functional; how it was run: as §3
[26] = tested on: Rattus norvegicus; assay: Antipyretic activity against LPS-induced pyresis in Wistar rat assessed as change in rectal temperature at 100 mg/kg, po after 2 hrs
[27] = tested on: Rattus norvegicus; assay: Antipyretic activity against LPS-induced pyresis in Wistar rat assessed as change in rectal temperature at 100 mg/kg, po after 6 hrs
[28] = tested on: Rattus norvegicus; assay: Antipyretic activity against LPS-induced pyresis in Wistar rat assessed as change in rectal temperature at 100 mg/kg, po after 7 hrs
[29] = tested on: Mus musculus; assay: Analgesic activity in Swiss Albino mouse assessed as number of acetic acid-induced writhing at 100 mg/kg, po after 1 hr relative to control

SMILES | inhibition in vivo at 100 mg/kg [1] | inhibition in vivo at 100 mg/kg [2] | inhibition in vivo at 100 mg/kg [3] | inhibition in vivo at 100 mg/kg [4] | inhibition in vivo at 100 mg/kg [5] | inhibition in vivo at 100 mg/kg [6] | Activity [7] | inhibition in vivo at 100 mg/kg [8] | also measured
COc1cc2c(cc1OC)C(CC(=O)O)CC2 (stereo not given) | 18.8% | 24% | 27.5% | 23.9% | 20.4% | 26.7% | 19.41 | 44% | 
COc1ccccc1NC(=O)CC1CCc2cc(OC)c(OC)cc21 (stereo not given) | 28.1% | 16% | 21.7% | 23.4% | 24.1% | 30% | 26.17 | 24.5% | 
COc1cc2c(cc1OC)C(CC(=O)Nc1cccc(C)c1)CC2 (stereo not given) | 37.5% | 29% | 37.7% | 40.6% | 38% | 41.7% | 15.83 | 54.3% | Activity [9]: -0.19 °C; Activity [10]: -1.34 °C; Activity [11]: -0.51 °C; Activity [12]: 0.22 °C; Activity [13]: 0.46 °C; Activity [14]: 0.71 °C; Activity [15]: 0.82 °C; inhibition in vivo at 100 mg/kg [16]: 16.5%; inhibition in vivo at 100 mg/kg [17]: 19.2%; inhibition in vivo at 100 mg/kg [18]: 20.7%; Activity [19]: 4.56 g; UI [20]: 0
CC(=O)Oc1ccccc1C(=O)O [ASPIRIN] |  |  |  |  |  |  |  |  | inhibition in vivo at 10 mg/kg [21]: 61.5%; Activity [22]: -0.43 °C; Activity [23]: -0.51 °C; Activity [24]: 0.11 °C; Activity [25]: 0.2 °C; Activity [26]: -1.45 °C; Activity [27]: 0.25 °C; Activity [28]: 0.31 °C; Activity [29]: 13.33
